Here are results for six molecules from ChEMBL document CHEMBL2040765, “Synthesis and anticancer activity of a series of norcantharidin analogues” (2012).

Format in all cases: functional
One assay deals with A2780. Kind of assay: Growth inhibition of human A2780 cells at 100 uM after 72 hrs y MTT assay. The following applies: for inhibition of growth at 100 µM: Homo sapiens, A2780, 72 h, read-out: GI. The procedure, abridged:
(§1)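 Log-phase cells in supplemented DMEM (10% FBS, 4 mM glutamine, antibiotics; 37 °C, 5% CO2) were plated in duplicate at 2500–4000 cells/well. Compound was added 24 h later at a fixed 100 µM, from 40 mM DMSO stocks. After 72 h, MTT absorbance was read at 540 nm and expressed as percent growth inhibition; 100% means total inhibition.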
A general note: Tetrazolium assays rely on reduction of a dye to a coloured formazan, in cell work by metabolically active cells.

The test system of the next assay is SW480. Kind of assay: Growth inhibition of human SW480 cells at 100 uM after 72 hrs y MTT assay. The following applies: for inhibition of growth at 100 µM: Homo sapiens, SW480, 72 h, read-out: GI. Summed up: as §1
The test system of a further assay is MCF7. As to the kind of experiment: Growth inhibition of human MCF7 cells at 100 uM after 72 hrs y MTT assay. The following applies: for inhibition of growth at 100 µM: Homo sapiens, MCF7, 72 h, read-out: GI. Summed up:
as §1

The subject of another assay is DU-145. Kind of assay: Growth inhibition of human DU145 cells at 100 uM after 72 hrs y MTT assay. The note with it: for inhibition of growth at 100 µM: Homo sapiens, DU-145, 72 h, read-out: GI. Summed up:
as §1

A short description of assay [1]: Growth inhibition of human BE(2)-C cells at 100 uM after 72 hrs y MTT assay. The following applies: for inhibition of growth at 100 µM: Homo sapiens, BE(2)-C, 72 h, read-out: GI. Summed up:
as §1

The nature of assay [2]: Growth inhibition of human SJ-G2 cells at 100 uM after 72 hrs y MTT assay. The note with it: for inhibition of growth at 100 µM: Homo sapiens, SJ-G2, 72 h, read-out: GI. The procedure, abridged:
as §1

A further assay relates to A-431. As to the kind of experiment: Growth inhibition of human A431 cells at 100 uM after 72 hrs y MTT assay. The note with it: for inhibition of growth at 100 µM: Homo sapiens, A-431, 72 h, read-out: GI. Summed up:
as §1

The test system of the next assay is NCI-H460. As to the kind of experiment: Growth inhibition of human H460 cells at 100 uM after 72 hrs y MTT assay. The following applies: for inhibition of growth at 100 µM: Homo sapiens, NCI-H460, 72 h, read-out: GI. Summed up: as §1
The test system of the next assay is HT-29. Kind of assay: Growth inhibition of human HT-29 cells at 100 uM after 72 hrs y MTT assay. The following applies: for inhibition of growth at 100 µM: Homo sapiens, HT-29, 72 h, read-out: GI. Summed up: as §1

Consider `CC1OC1CO[C@H]1OC(=O)[C@H]2[C@@H]1[C@@H]1CC[C@H]2O1` (stereo in doubt; 23), for which the inhibition of growth at 100 µM in the assay with A2780 stood at 55%; in the assay with DU-145, 37%. For the same molecule, the “growth inhibition (GI)” value in the assay on SW480 was found to be 41%; in the assay on MCF7, 61%; in assay [1] it was 54%; in assay [2], 88%; with A-431 it was 35%; with NCI-H460, 24%. The “growth inhibition (GI)” value with HT-29 is recorded as 75%.

As for `CC1OC1CO[C@@H]1OC(=O)[C@H]2[C@@H]1[C@@H]1CC[C@H]2O1` (stereo partly drawn), the inhibition of growth at 100 µM was determined as 26% in the assay with A2780; 17% with SW480; 27% in the assay on MCF7; 17% in the assay on DU-145; 23% in [1]; 80% in [2]. Also, the inhibition of growth at 100 µM in the assay with A-431 amounted to 18%; with NCI-H460 it was 9%; in the assay on HT-29 it was 70%.

Consider `O=C1O[C@H](OCC2CO2)[C@@H]2[C@H]1[C@H]1CC[C@@H]2O1` (stereo in doubt; 19), for which the “growth inhibition (GI)” value in the assay with A2780 was determined as 46%; in the assay with SW480, 32%; in the assay with MCF7, 37%; in assay [2] it was 75%; with HT-29, 69%. Moreover, the values for the inhibition of growth at 100 µM with DU-145, with A-431 and in the assay with NCI-H460 were 33%, 35% and 11%, respectively.

For `CC1OC1CO[C@H]1OC(=O)[C@H]2[C@@H]1[C@@H]1CC[C@H]2O1` (stereo in doubt; 24), the “growth inhibition (GI)” value in the assay with A2780 was 58%; with DU-145 it was 20%; with A-431, 17%; in the assay with NCI-H460 it was 9%. Besides, the inhibition of growth at 100 µM stood at 37% in the assay with SW480; 46% in the assay with MCF7; 53% in assay [1]; 79% in assay [2]; 68% in the assay on HT-29.

Take `O=C1O[C@@H](OCC2CO2)[C@@H]2[C@H]1[C@H]1CC[C@@H]2O1` (stereo in doubt; 21): the inhibition of growth at 100 µM in the assay with A2780 was determined as 42%; with DU-145, 25%; in the assay on A-431 it was 22%; in the assay on NCI-H460, 7%. Also, the “growth inhibition (GI)” value with SW480 came out at 23%; with MCF7, 33%; in [1], 35%; in assay [2], 73%; in the assay on HT-29 it was 68%.

For the molecule `O=C1O[C@H](OCC2CO2)[C@@H]2[C@H]1[C@H]1CC[C@@H]2O1` (stereo in doubt; 20), the “growth inhibition (GI)” value in the assay with A2780 turned out to be 83%; in the assay with DU-145, 21%; with A-431, 18%; in the assay on NCI-H460 it was 7%. Further, the inhibition of growth at 100 µM with SW480 stood at 16%; with MCF7, 43%; in [1], 42%; in [2], 59%; in the assay on HT-29, 52%.
